According to paper PMC2885444 (The Biochemical journal, 2009):
Blank lines part the entries; values can stand above or below the substance they belong to.

Key:
CHD4 PHD2 C460W mutant = CHD4 PHD2 C460W mutant (Homo sapiens, UniProt Q14839, C463W); assay: NMR titration, C460W mutant; type: binding
Method in brief: (§1)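 Point mutant of the PHD2 finger was made by PCR mutagenesis and expressed as a GST fusion in E. coli BL21(DE3) pLysS on ¹⁵NH₄Cl minimal medium. It was purified on glutathione beads, tag-cleaved, then held in 20 mM Tris pH 6.8–7.5, 150 mM NaCl, 10 mM DTT and 1 mM NaN₃. ¹H,¹⁵N HSQC was run at 500 MHz with increasing 12-mer histone tail peptides. Kd came from a nonlinear least-squares fit of normalized shift changes.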

[1] = system: PHD fingers of BHC80 and AIRE (mutants); conditions: aspartate to alanine or hydrophobic residue to tryptophan; ref [17],[27]; cited from earlier work
CHD4 PHD2 E447A mutant = CHD4 PHD2 E447A mutant (Homo sapiens, UniProt Q14839, E450A); assay: NMR titration, E447A mutant; type: binding
Method in brief: as §1

CHD4 PHD2 finger = CHD4 PHD2 finger (Homo sapiens, UniProt Q14839); assay: NMR titration; type: binding; conditions: for NMR exchange regime: 1H,15N HSQC titration, NMR time scale
[2] = system: CHD4 PHD2 finger (GST-fusion); type: binding; conditions: C-terminal biotinylated peptides (residues 1–21; H3K27/H3K36 residues 21–44), streptavidin–Sepharose beads, 50 mM Tris pH 7.5, 150 mM NaCl, 0.05% Nonidet P-40; anti-GST HRP detection
CHD4 PHD2 F448A mutant = assay: Binding and NMR of F448A mutant; conditions: F448A mutant vs wild-type
Method in brief: as §1

[3] = system: CHD4 PHD2 finger, Asp^454 substituted with valine; assay: Binding of PHD2 with Asp454 substituted with valine; conditions: Asp454 to valine mutant

CHD4 PHD2 finger, sequence (Q14839 449-496 limits assumed): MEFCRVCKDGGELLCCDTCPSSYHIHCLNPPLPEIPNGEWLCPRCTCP
CHD4 PHD2 C460W mutant, sequence (Q14839 449-496 C463W limits assumed): as the sequence (Q14839 449-496 limits assumed) above, with C15W counted along it
CHD4 PHD2 E447A mutant, sequence (Q14839 449-496 E450A limits assumed): as the sequence (Q14839 449-496 limits assumed) above, with E2A counted along it

- Kd (CHD4 PHD2 C460W mutant; C460W mutant): 3700 µM
- Binding compared with wild-type (CHD4 PHD2 C460W mutant; C460W mutant vs wild-type): significantly weaker
- Kd (CHD4 PHD2 E447A mutant; E447A mutant): 900 µM
- Binding compared with wild-type (CHD4 PHD2 E447A mutant; E447A mutant vs wild-type): significantly weaker
- NMR exchange regime (CHD4 PHD2 finger): intermediate-to-fast exchange regime
Substance: unmodified H3: unmodified histone H3 N-terminal tail peptide (residues 1–21 biotinylated in pull-down; 12-mer in NMR)
- Interaction with mutant PHD fingers [1]: abolish interactions

- NMR changes on titration (CHD4 PHD2 finger; wild-type PHD2, even a 10-fold excess of peptide): no changes
Substance: H3(3-10): peptide comprising residues Thr^3–Ser^10 but lacking Ala^1 and Arg^2 (TKQTARKS)

Substance: H3K4me1: histone H3 mono-methylated at Lys^4
- Binding in pull-down (Western blot) [2]: significantly weaker

Substance: H3K9me1: histone H3 mono-methylated at Lys^9
- Binding in pull-down (Western blot) [2]: able to recognize

- NMR exchange regime (CHD4 PHD2 finger): fast exchange regime
Substance: H3K4me3: histone H3 tri-methylated at Lys^4
- Binding in pull-down (Western blot) [2]: significantly weaker

- Binding compared with wild-type (CHD4 PHD2 F448A mutant): more weakly
- NMR exchange regime (CHD4 PHD2 finger): intermediate-to-fast exchange regime
Substance: H3K9ac: histone H3 acetylated at Lys^9 (20-mer, Anaspec, in NMR; residues 1–21 in pull-down)

- Binding compared with wild-type (CHD4 PHD2 F448A mutant): more weakly
- Binding compared with wild-type [3]: significantly compromised
- NMR exchange regime (CHD4 PHD2 finger): intermediate-to-fast exchange regime
Substance: H3K9me3: histone H3 tri-methylated at Lys^9
